Experimental data taken from ChEMBL document CHEMBL1127533, “Presynaptic cholinergic modulators as potent cognition enhancers and analgesic drugs. 2. 2-Phenoxy-, 2-(phenylthio)-, and 2-(phenylamino)alkanoic acid esters” (J Med Chem, 1994).
The source made the active and inactive calls.

Legend:
Mus musculus [1] = species on record: Mus musculus; test: Analgesic activity in male albino Swiss-Webster mice in hotplate test; assay type: functional; set-up: unit not given here
Summary of the method: (§1)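 Mouse hot-plate assay after Woolfe, with the plate held at 52.5 ± 0.1 °C and a 45 s cutoff. Groups held 8–20 mice. Analgesic potency is expressed as the ED50.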

Mus musculus [2] = test: Analgesic potency was evaluated as effective dose after subcutaneous administration.; assay type: functional; summary of the method: as §1
[3] = biological target: Muscarinic acetylcholine receptor; test: The compound is evaluated for binding affinity against central muscarinic receptor by using [3H]- QNB as radioligand; assay type: protein assay
Mus musculus [4] = test: Analgesic potency was evaluated as Effective Dose 50 after subcutaneous administration. Standard error given in parenthesis; assay type: functional; conditions: sc; summary of the method: as §1
Mus musculus [5] = species on record: Mus musculus; test: Compound was evaluated for analgesic activity, in male albino Swiss-Webster mice with hotplate test and maximum level of analgesia reached is evaluated; assay type: functional
Summary of the method: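 Mouse hot-plate at 52.5 ± 0.1 °C with a 45 s cutoff. Each compound was given at its maximal nontoxic dose, defined as no visible behavioural change to blinded observers. Efficacy = (max reaction time − pretest)/(same for morphine-HCl 8 mg/kg sc) × 100.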

[6] = Mus musculus, sc, read-out: ED50

Structure (SMILES) | Analgesic activity (Mus musculus [1]) | ED50 (Mus musculus [2]; [6]) [mg/kg] | other results
CCC(Oc1ccc(Cl)cc1)C(=O)OC1CC2CCC(C1)N2C.O=C(O)/C=C\C(=O)O (racemic) | 99 | 20 | Ki [3]: 174 nM
C[C@@H](Oc1ccc(F)cc1)C(=O)OC1CC2CCC(C1)N2C (stereo partly drawn) | 106 | 21 | 
CC(C(=O)OC1CC2CCC(C1)N2C)[S+]([O-])c1ccccc1 (stereo not drawn) | inactive |  | 
C[C@H](Sc1ccc(Cl)cc1)C(=O)OC1CC2CCC(C1)N2C (stereo partly drawn) | 34 | 16 | 
CC(Oc1ccc(C#N)cc1)C(=O)OC1CC2CCC(C1)N2C.O=C(O)/C=C\C(=O)O (stereo not drawn) | 53 | 31 | 
CC(Sc1ccc(F)cc1)C(=O)OC1CC2CCC(C1)N2C (stereo not drawn) | 41 | 15 | 
CC[C@H](Oc1ccc(Cl)cc1)C(=O)OC1CC2CCC(C1)N2C (stereo partly drawn) | 56 | 18 | 
CC(Oc1ccc(Cl)cc1)C(=O)OC1CC2CCC(C1)N2 (stereo not drawn) | inactive |  | 
CC(Sc1ccccc1)C(=O)OC1CC2CCC(C1)N2C.O=C(O)/C=C\C(=O)O (stereo not drawn) | 62 | 30 | 
CCN(CC)CC#CCOC(=O)C(C)Oc1ccc(Cl)cc1 (stereo not drawn) | inactive |  | 
CC(Nc1ccc(Cl)cc1)C(=O)OC1CC2CCC(C1)N2C (stereo not drawn) | 33 | 31 | 
CCC(COC1CC2CCC(C1)N2C)Sc1ccc(Cl)cc1 (stereo not drawn) | 53 | 39 | 
CCC(Sc1ccc(Cl)cc1)C(=O)OC1CC2CCC(C1)N2C (racemic) | 79 | 20 | 
CC(C(=O)OC1CC2CCC(C1)N2C)N(C)c1ccc(Cl)cc1.O=C(O)/C=C\C(=O)O (stereo not drawn) | 86 | 29 | 
CC(COC1CC2CCC(C1)N2C)Sc1ccc(Cl)cc1 (stereo not drawn) | inactive |  | 
CC(Sc1ccc(Cl)cc1)C(=O)OC1CC2CCC(C1)N2C.O=C(O)/C=C\C(=O)O (racemic) | 72 | 19 | 
CCC(Oc1ccc2ccccc2c1)C(=O)OC1CC2CCC(C1)N2C (stereo not drawn) | inactive |  | 
CN1C2CCC1CC(OC(=O)C(C)(C)Oc1ccc(Cl)cc1)C2 (stereo not drawn) | 52 | 23 | 
CC(Oc1ccc(Br)cc1)C(=O)OC1CC2CCC(C1)N2C (stereo not drawn) | 86 | 31 | 
CC(Nc1ccccc1)C(=O)OC1CC2CCC(C1)N2C.Cl (stereo not drawn) | 74 | 32 | 
CC(COC1CC2CCC(C1)N2C)Oc1ccc(Cl)cc1 (stereo not drawn) | 64 | 44 | 
C[C@@H](Oc1ccc(Cl)cc1)C(=O)OC1CC2CCC(C1)N2C (stereo partly drawn) | 68 | 16 | 
CC[C@@H](Oc1ccc(Cl)cc1)C(=O)OC1CC2CCC(C1)N2C (stereo partly drawn) | 89 | 14 | 
CCC(Oc1ccc2cc(Br)ccc2c1)C(=O)OC1CC2CCC(C1)N2C.O=C(O)/C=C\C(=O)O (stereo not drawn) | 32 | 42 | 
CCC(Oc1ccc(Cl)cc1)C(=O)OC1CCN(C)CC1 (stereo not drawn) | inactive |  | 

Structure (SMILES) | Analgesic activity (Mus musculus [1]) | ED50 (Mus musculus [2]; [6]) [mg/kg] | other results
CC(Oc1ccc(Cl)cc1)C(=O)NC1CC2CCC(C1)N2C.Cl (stereo not drawn) | 33 | 36 | 
CCC(Oc1ccc(F)cc1)C(=O)OC1CC2CCC(C1)N2C (stereo not drawn) | 94 | 37 | 
CC(Oc1ccc(-c2ccccc2)cc1)C(=O)OC1CC2CCC(C1)N2C (stereo not drawn) | inactive |  | 
CCN(CC)CCOC(=O)C(C)Oc1ccc(Cl)cc1 (stereo not drawn) | inactive |  | 
CC(Oc1ccc2ccccc2c1)C(=O)OC1CC2CCC(C1)N2C.O=C(O)/C=C\C(=O)O (stereo not drawn) | 86 | 34 | 
Cc1ccc(SC(C)C(=O)OC2CC3CCC(C2)N3C)cc1.O=C(O)/C=C\C(=O)O (stereo not drawn) | 33 | 7 | 
C[C@H](Oc1ccc(F)cc1)C(=O)OC1CC2CCC(C1)N2C (stereo partly drawn) | 65 | 23 | 
CC(Sc1ccc(Br)cc1)C(=O)OC1CC2CCC(C1)N2C (stereo not drawn) | 33 | 35 | 
CCC(C(=O)OC1CC2CCC(C1)N2C)N(C)c1ccc(Cl)cc1.O=C(O)/C=C\C(=O)O (stereo not drawn) | 85 | 38 | 
CCC(Oc1ccc(Cl)cc1)C(=O)OCC#CCN(CC)CC (stereo not drawn) | inactive |  | 
CC(Oc1ccc2cc(Br)ccc2c1)C(=O)OC1CC2CCC(C1)N2C (stereo not drawn) | inactive |  | 
CCC(COC1CC2CCC(C1)N2C)Oc1ccc(Cl)cc1 (stereo not drawn) | inactive |  | 
CN1C2CCC1CC(OC(=O)C(Oc1ccc(Cl)cc1)c1ccccc1)C2 (stereo not drawn) | inactive |  | 
CCC(Sc1ccccc1)C(=O)OC1CC2CCC(C1)N2C (single isomer, unassigned; (+)) | 86 | 16 | 
CC(Oc1ccc([S+](C)[O-])cc1)C(=O)OC1CC2CCC(C1)N2C (stereo not drawn) | inactive |  | 
CC(Oc1ccccc1Cl)C(=O)OC1CC2CCC(C1)N2C (stereo not drawn) | inactive |  | 
CC[C@H](Sc1ccc(Cl)cc1)C(=O)OC1CC2CCC(C1)N2C (stereo partly drawn) | 38 | 14 | 
CCC(Oc1ccccc1)C(=O)OC1CC2CCC(C1)N2C (stereo not drawn) | 35 | 31 | 
CC(Oc1ccc(C(F)(F)F)cc1)C(=O)OC1CC2CCC(C1)N2C (stereo not drawn) | 44 | 26 | 
CC(C(=O)OC1CC2CCC(C1)N2C)C(=O)c1ccc(Cl)cc1 (stereo not drawn) | 30 | 34 | 
CN1C2CCC1CC(OC(=O)C(Cc1ccccc1)Oc1ccc(Cl)cc1)C2 (stereo not drawn) | inactive |  | 
CC(Oc1cccc(Cl)c1)C(=O)OC1CC2CCC(C1)N2C (stereo not drawn) | 62 | 26 | 
CCC(Oc1ccc(Cl)c2ccccc12)C(=O)OC1CC2CCC(C1)N2C (stereo not drawn) | inactive |  | 
CC(C)C(Sc1ccc(Cl)cc1)C(=O)OC1CC2CCC(C1)N2C.O=C(O)/C=C\C(=O)O (stereo not drawn) | 41 | 41 | 
CC(Oc1ccc(C(C)(C)C)cc1)C(=O)OC1CC2CCC(C1)N2C (stereo not drawn) | inactive |  | 

Structure (SMILES) | Analgesic activity (Mus musculus [1]) | ED50 (Mus musculus [2]; [6]) [mg/kg] | other results
CC(Oc1ccc(F)cc1)C(=O)OC1CC2CCC(C1)N2C.O=C(O)/C=C\C(=O)O (racemic) | 91 | 33 | 
CC(Oc1ccc(Cl)c2ccccc12)C(=O)OC1CC2CCC(C1)N2C (stereo not drawn) | inactive |  | 
C[C@H](Oc1ccc(Cl)cc1)C(=O)OC1CC2CCC(C1)N2C (stereo partly drawn) | 37 | 17 | 
Cc1cc(OC(C)C(=O)OC2CC3CCC(C2)N3C)ccc1Cl (stereo not drawn) | inactive |  | 
CCC(Oc1ccc(Cl)cc1)C(=O)OCCCN(C)C (stereo not drawn) | inactive |  | 
CSc1ccc(OC(C)C(=O)OC2CC3CCC(C2)N3C)cc1.O=C(O)/C=C\C(=O)O (stereo not drawn) | 21 | 43 | 
CC(Oc1cccc2ccccc12)C(=O)OC1CC2CCC(C1)N2C (stereo not drawn) | inactive |  | 
C[C@@H](Sc1ccc(Cl)cc1)C(=O)OC1CC2CCC(C1)N2C (stereo partly drawn) | 61 | 14 | 
CC(Oc1ccc(Cl)c(Cl)c1)C(=O)OC1CC2CCC(C1)N2C.O=C(O)/C=C\C(=O)O (stereo not drawn) | 50 | 22 | 
CCN1C2CCC1CC(OC(=O)C(C)Oc1ccc(Cl)cc1)C2.O=C(O)/C=C\C(=O)O (stereo not drawn) | 42 | 42 | 
CCC(Sc1ccccc1)C(=O)OC1CC2CCC(C1)N2C (stereo in doubt; (-)-42) | 53 |  | ED50 (Mus musculus [2]): 13 mg/kg
CC(C)C(Oc1ccc(Cl)cc1)C(=O)OC1CC2CCC(C1)N2C (stereo not drawn) | inactive |  | 
CC(Oc1ccc(Cl)cc1)C(=O)OC1CC2CCC(C1)N2C.O=C(O)/C=C\C(=O)O (stereo in doubt; 12) | 26 |  | ED50 (Mus musculus [2]): 21 mg/kg
CC[C@@H](Sc1ccc(Cl)cc1)C(=O)OC1CC2CCC(C1)N2C (stereo partly drawn) | 64 | 11 | 
CC(=O)OCC(Oc1ccc(Cl)cc1)C(=O)OC1CC2CCC(C1)N2C (stereo not drawn) | 25 | 23 | 
CCC(Oc1ccc(Cl)cc1)C(=O)OC1CC2CCC(C1)N2CC (stereo not drawn) | 45 | 32 | 
CN1C2CCC1CC(OC(=O)CCOc1ccccc1)C2.O=C(O)/C=C\C(=O)O (stereo not drawn) |  |  | ED50 (Mus musculus [4]): 22 mg/kg; Analgesic activity (Mus musculus [5]): 28
CC(Oc1ccc(Cl)cc1)C(=O)OC1CC2CCC(C1)N2Cc1ccccc1 (stereo not drawn) | inactive |  | 
CC(Oc1ccc(Cl)cc1)C(=O)OC1CC2CCC(C1)N2C.O=C(O)/C=C\C(=O)O (racemic) |  | 32 | Analgesic activity (Mus musculus [5]): 90
CCC(Oc1cccc2ccccc12)C(=O)OC1CC2CCC(C1)N2C (stereo not drawn) | inactive |  | 
CCC(Sc1ccccc1)C(=O)OC1CC2CCC(C1)N2C (racemic) | 103 |  | ED50 (Mus musculus [2]): 18 mg/kg; Ki [3]: 22.7 nM
CC(Oc1ccccc1)C(=O)OC1CC2CCC(C1)N2C (stereo not drawn) | inactive |  | 
CN1C2CCC1CC(OC(=O)COc1ccccc1)C2 (stereo not drawn) | inactive |  | 
CC(Oc1ccc(Cl)cc1)C(=O)OC1CCN(C)CC1 (stereo not drawn) | inactive |  | 
